In ChEMBL document CHEMBL3091329, “Discovery of tetrahydroisoquinoline-based CXCR4 antagonists” (ACS Med Chem Lett, 2013):
Activity calls are given as the source filed them. No cut-off for these calls is given here.

Assays:
[1] = Elimination half life in jugular pre-cannulated Harlan Sprague-Dawley rat at 2 mg/kg, iv; type: ADME, organism-based; set-up: dose 2 mg/kg, route intravenous; conditions: in vivo, read-out: beta t1/2 (converted)
[2] = target: T1, C-X-C chemokine receptor type 3 (Homo sapiens) (UniProt P49682); assay: Inhibition of CXCR3 (unknown origin) at 10 uM relative to control
T1 sequence (whole entry): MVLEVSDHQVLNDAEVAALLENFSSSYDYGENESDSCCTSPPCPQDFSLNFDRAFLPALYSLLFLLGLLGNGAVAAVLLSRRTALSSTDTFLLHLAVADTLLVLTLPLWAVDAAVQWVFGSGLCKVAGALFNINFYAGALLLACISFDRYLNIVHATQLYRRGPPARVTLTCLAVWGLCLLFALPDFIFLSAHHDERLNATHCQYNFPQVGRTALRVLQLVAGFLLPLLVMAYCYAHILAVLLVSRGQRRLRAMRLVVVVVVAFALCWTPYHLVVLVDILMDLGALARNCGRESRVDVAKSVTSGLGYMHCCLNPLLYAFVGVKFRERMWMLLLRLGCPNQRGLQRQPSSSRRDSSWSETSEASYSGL

[3] = Cytotoxicity against human PBMC assessed as cell viability by MTS assay; type: cell-based; conditions: read-out: TC50 (the source's name)
[4] = target: C-C chemokine receptor type 2 (Homo sapiens) (UniProt P41597); assay: Inhibition of CCR2B (unknown origin) at 10 uM relative to control
[5] = target: T2, C-X-C chemokine receptor type 5 (Homo sapiens) (UniProt P32302); assay: Inhibition of CXCR5 (unknown origin) at 10 uM relative to control
T2 sequence (whole entry): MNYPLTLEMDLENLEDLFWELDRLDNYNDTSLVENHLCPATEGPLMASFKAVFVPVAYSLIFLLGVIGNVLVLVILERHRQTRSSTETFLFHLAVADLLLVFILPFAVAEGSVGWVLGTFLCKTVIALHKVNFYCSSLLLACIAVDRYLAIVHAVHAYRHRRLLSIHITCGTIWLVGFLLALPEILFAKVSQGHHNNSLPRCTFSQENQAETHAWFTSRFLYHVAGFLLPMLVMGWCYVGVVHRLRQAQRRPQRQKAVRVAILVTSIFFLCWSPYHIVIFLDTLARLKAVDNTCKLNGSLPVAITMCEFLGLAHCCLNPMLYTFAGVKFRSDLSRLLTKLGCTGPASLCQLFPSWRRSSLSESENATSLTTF

[6] = target: T3, C-C chemokine receptor type 9 (Homo sapiens) (UniProt P51686); assay: Inhibition of CCR9 (unknown origin) at 10 uM relative to control
T3 sequence (whole entry): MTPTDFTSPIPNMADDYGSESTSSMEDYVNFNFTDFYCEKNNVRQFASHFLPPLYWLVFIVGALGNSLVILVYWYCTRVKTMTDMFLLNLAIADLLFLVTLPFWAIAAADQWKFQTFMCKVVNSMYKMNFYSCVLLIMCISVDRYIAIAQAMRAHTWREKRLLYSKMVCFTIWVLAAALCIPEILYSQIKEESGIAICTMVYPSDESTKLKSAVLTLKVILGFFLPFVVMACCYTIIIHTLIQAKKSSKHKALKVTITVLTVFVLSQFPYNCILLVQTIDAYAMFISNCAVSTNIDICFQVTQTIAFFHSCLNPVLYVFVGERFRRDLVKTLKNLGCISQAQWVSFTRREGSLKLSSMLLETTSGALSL

[7] = target: C-X-C chemokine receptor type 4 (Homo sapiens, UniProt P61073)
[8] = target: T4, C-C chemokine receptor type 7 (Homo sapiens) (UniProt P32248); assay: Inhibition of CCR7 (unknown origin) at 10 uM relative to control
T4 sequence (whole entry): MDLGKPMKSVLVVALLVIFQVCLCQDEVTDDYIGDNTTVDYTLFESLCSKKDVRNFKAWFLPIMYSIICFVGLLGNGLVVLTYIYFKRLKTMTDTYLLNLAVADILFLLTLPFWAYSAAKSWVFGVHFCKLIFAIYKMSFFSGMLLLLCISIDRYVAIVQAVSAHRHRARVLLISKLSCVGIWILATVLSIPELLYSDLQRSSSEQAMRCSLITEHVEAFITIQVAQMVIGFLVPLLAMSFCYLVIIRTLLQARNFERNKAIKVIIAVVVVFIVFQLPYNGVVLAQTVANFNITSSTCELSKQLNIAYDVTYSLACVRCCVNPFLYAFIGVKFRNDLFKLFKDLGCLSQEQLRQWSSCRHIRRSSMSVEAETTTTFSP

[9] = Half life in human liver microsomes at 1 uM incubated for 3 mins prior to NADPH addition by LC-MS/MS analysis; type: ADME
[10] = AUC (0 to infinity) in jugular pre-cannulated CRL Sprague-Dawley rat at 10 mg/kg, po; type: ADME, organism-based; set-up: dose 10 mg/kg, route oral, time infinity; conditions: plasma
[11] = Plasma concentration in Harlan C57BL/6 mouse at 20 mg/kg, sc after 1 hr by LC/MS/MS analysis; type: ADME, organism-based; set-up: dose 20 mg/kg, route subcutaneous
Summary of the method: (§1)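 Harlan mice were given a single subcutaneous dose at 5, 10 or 20 mg/kg. Blood was sampled at multiple time points over about 8 h, and each sample was used for both total circulating WBC count and plasma drug level. Counts and concentrations were plotted against time for each dose.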

[12] = target: C-C chemokine receptor type 5 (Homo sapiens) (UniProt P51681); assay: Inhibition of CCR5 (unknown origin) at 10 uM relative to control
Mus musculus = assay: Induction of WBC mobilization in Harlan C57BL/6 mouse at 5 to 20 mg/kg, sc after 6 to 8 hrs by LC/MS/MS analysis relative to control; type: functional, organism-based; summary of the method: as §1
[13] = Oral bioavailability in jugular pre-cannulated CRL Sprague-Dawley rat at 10 mg/kg; type: ADME, organism-based; conditions: in vivo
Summary of the method: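 Oral dosing by gavage at 10 mg/kg, with an i.v. arm at 2 mg/kg. Plasma AUC was calculated for each route, and F was obtained from the dose-normalised ratio of oral to i.v. AUC.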

[14] = Intrinsic clearance in mouse liver microsomes at 1 uM incubated for 3 mins prior to NADPH addition by LC-MS/MS analysis; type: ADME, Microsome; conditions: 0.05 h
[15] = Elimination half life in jugular pre-cannulated CRL Sprague-Dawley rat at 10 mg/kg, po; type: ADME, organism-based; set-up: dose 10 mg/kg, route oral; conditions: in vivo, read-out: beta t1/2 (converted)
[16] = target: T5, C-C chemokine receptor type 3 (Homo sapiens) (UniProt P51677); assay: Inhibition of CCR3 (unknown origin) at 10 uM relative to control
T5 sequence (whole entry): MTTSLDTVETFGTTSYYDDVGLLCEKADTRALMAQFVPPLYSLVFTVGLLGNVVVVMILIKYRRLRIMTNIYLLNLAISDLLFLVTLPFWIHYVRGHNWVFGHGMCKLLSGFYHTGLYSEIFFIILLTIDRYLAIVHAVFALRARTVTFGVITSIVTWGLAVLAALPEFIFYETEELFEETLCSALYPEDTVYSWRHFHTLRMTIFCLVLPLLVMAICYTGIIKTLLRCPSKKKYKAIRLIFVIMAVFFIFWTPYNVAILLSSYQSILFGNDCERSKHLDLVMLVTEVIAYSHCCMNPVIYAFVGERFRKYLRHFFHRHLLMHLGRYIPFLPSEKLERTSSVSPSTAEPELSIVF

Chain of C-X-C chemokine receptor type 4 (P61073 whole entry): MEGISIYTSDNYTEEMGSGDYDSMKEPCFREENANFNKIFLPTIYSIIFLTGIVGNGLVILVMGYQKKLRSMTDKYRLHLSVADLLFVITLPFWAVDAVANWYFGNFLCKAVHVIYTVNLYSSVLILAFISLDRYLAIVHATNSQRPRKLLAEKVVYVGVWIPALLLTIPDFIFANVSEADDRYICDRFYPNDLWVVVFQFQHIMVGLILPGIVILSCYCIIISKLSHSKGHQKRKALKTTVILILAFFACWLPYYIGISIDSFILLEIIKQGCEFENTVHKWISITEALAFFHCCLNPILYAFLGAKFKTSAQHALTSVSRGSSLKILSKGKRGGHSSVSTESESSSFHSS
Chain of C-C chemokine receptor type 5 (Homo sapiens) (P51681 whole entry, looked up): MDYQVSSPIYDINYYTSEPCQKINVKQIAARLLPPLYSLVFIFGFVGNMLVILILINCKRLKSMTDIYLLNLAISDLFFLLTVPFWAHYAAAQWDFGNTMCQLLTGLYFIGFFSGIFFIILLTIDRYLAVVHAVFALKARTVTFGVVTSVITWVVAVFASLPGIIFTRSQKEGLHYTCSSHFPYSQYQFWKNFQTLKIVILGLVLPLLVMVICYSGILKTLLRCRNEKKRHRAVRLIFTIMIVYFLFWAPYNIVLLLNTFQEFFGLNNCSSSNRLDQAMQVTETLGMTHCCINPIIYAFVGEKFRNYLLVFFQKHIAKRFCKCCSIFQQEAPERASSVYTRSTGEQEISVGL
Chain of C-C chemokine receptor type 2 (Homo sapiens) (P41597 whole entry, looked up): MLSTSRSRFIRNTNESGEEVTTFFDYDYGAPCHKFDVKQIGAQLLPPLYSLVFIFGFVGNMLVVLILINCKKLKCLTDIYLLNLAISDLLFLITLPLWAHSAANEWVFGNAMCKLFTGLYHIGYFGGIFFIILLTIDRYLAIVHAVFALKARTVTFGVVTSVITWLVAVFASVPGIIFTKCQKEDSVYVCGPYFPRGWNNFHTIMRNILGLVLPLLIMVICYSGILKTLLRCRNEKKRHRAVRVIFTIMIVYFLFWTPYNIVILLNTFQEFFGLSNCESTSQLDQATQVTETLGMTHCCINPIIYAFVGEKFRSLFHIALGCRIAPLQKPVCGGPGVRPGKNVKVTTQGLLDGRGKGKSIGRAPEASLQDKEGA

half-life [1]: 1.2 h
inhibition [2]: < 10%
inhibition [4]: < 10%
inhibition [5]: < 10%
inhibition [6]: < 10%
IC90 [7]: 0.24 µM
inhibition [8]: < 10%
half-life at 1 µM [9]: > 1 h
AUC(0-inf) [10]: 328 ng·h/mL
concentration at 1 h [11]: 1540 ng/mL
inhibition [12]: < 10%
bioavailability [13]: 63%
CLH [14]: 64 µL/min/mg
half-life [15]: 6 h
inhibition [16]: < 10%
Compound: NCCCCN(C[C@H]1Cc2ccccc2CN1)[C@H]1CCCc2cccnc21
CC50 [3]: 47 µM
Activity (Mus musculus): inactive
